We go through 18 compounds from ChEMBL document CHEMBL1828566, “Synthesis of 4β-triazole-podophyllotoxin derivatives by azide-alkyne cycloaddition and biological evaluation as potential antitumor agents” (Eur J Med Chem, 2011).

Assay [1] concerns HeLa. The assay is described as follows: Cytotoxicity against human HeLa cells after 2 days by MTT assay. The class given is functional, cell-based. To be noted: 48 h. The gist of the method:
(§1)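 Exponentially growing cells were seeded in 96-well plates, precultured 1 day, exposed to test compounds over a range of concentrations, then incubated 2 more days.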
Background: Formazan colour is commonly taken as a measure of viable cells.

For assay [2], the system named is K562. The assay is described as follows: Cytotoxicity against human K562 cells after 2 days by MTT assay. To be noted: K562, 48 h. The class given is functional, cell-based. The gist of the method: as §1
Assay [3] in a line: Cytotoxicity against human K562/A02 cells after 2 days by MTT assay. The class given is functional, cell-based. Conditions: K562/A02, 48 h. The gist of the method:
as §1

The test system of assay [4] is HeLa. The assay is described as follows: Selectivity index, ratio of IC50 for VP-16 to compound for human HeLa cells after 2 days by MTT assay. The class given is functional.
The test system of assay [5] is K562. As to the kind of experiment: Selectivity index, ratio of IC50 for VP-16 to compound for human K562 cells after 2 days by MTT assay. The class given is functional.
Assay [6] can be described thus: Selectivity index, ratio of IC50 for VP-16 to compound for human K562/A02 cells after 2 days by MTT assay. The class given is functional.

Where a name gives a salt, the structure may show the parent alone.

What is called IC50 is the concentration that inhibits the measured activity by half. A lower IC50 goes with greater potency in that assay. Regarding `COc1cc([C@@H]2c3cc4c(cc3[C@@H](n3cc(C(=O)Nc5ccccc5Cl)nn3)[C@H]3COC(=O)[C@H]23)OCO4)cc(OC)c1OC`, the figures for the IC50 (in the assay on HeLa [1]; with K562 [2]; in assay [3]) were 0.082 µM, 0.053 µM and 0.059 µM, respectively. In addition, the “Ratio IC50” value (in the assay on HeLa [4]; with K562 [5]; in assay [6]) was above 40 in each case.
`COc1cc([C@@H]2c3cc4c(cc3[C@@H](n3cc(CN(C)C)nn3)[C@H]3COC(=O)[C@H]23)OCO4)cc(OC)c1OC`: the IC50 (with HeLa [1]; in the assay on K562 [2]; in assay [3]) was above 10 µM throughout.
Take `COc1cc([C@@H]2c3cc4c(cc3[C@@H](n3nncc3-c3cccnc3)[C@H]3COC(=O)[C@H]23)OCO4)cc(OC)c1OC`: the results for the 50% inhibitory concentration (IC50) (in the assay on HeLa [1]; with K562 [2]; in assay [3]) were 1.46 µM, 0.39 µM and 1.23 µM, respectively.
For `COc1cc([C@@H]2c3cc4c(cc3[C@@H](n3cc(C(=O)Nc5ccc(C)cc5)nn3)[C@H]3COC(=O)[C@H]23)OCO4)cc(OC)c1OC`, the half-maximal inhibitory concentration (IC50) (in the assay with HeLa [1]; in the assay on K562 [2]; in assay [3]) was above 100 µM in each case.
`CCOC(=O)c1cnnn1[C@@H]1c2cc3c(cc2[C@@H](c2cc(OC)c(OC)c(OC)c2)[C@H]2C(=O)OC[C@@H]21)OCO3`: the half-maximal inhibitory concentration (IC50) in the assay on HeLa [1] was 0.92 µM; in the assay with K562 [2], 0.85 µM; in assay [3] it was 0.69 µM.
The like results for `CCOC(=O)c1cn([C@@H]2c3cc4c(cc3[C@@H](c3cc(OC)c(OC)c(OC)c3)[C@H]3C(=O)OC[C@@H]32)OCO4)nn1` were, in that order, 3.53 µM, 4.25 µM and 2.21 µM.
As to `COc1cc([C@@H]2c3cc4c(cc3[C@@H](n3cc(CCC(=O)O)nn3)[C@H]3COC(=O)[C@H]23)OCO4)cc(OC)c1OC`, the IC50 (in the assay on HeLa [1]; with K562 [2]; in assay [3]) was above 10 µM in each case.
With `COc1cc([C@@H]2c3cc4c(cc3[C@@H](n3cc(-c5cccnc5)nn3)[C@H]3COC(=O)[C@H]23)OCO4)cc(OC)c1OC`, the IC50 with HeLa [1] is 35.3 µM; in the assay with K562 [2], above 10 µM; in assay [3], above 10 µM.
Take `COC(=O)c1cn([C@@H]2c3cc4c(cc3[C@@H](c3cc(OC)c(OC)c(OC)c3)[C@H]3C(=O)OC[C@@H]32)OCO4)nn1`: the results for the IC50 (in the assay on HeLa [1]; with K562 [2]; in assay [3]) were 1.12 µM, 4.15 µM and 2.07 µM, respectively.
Taken in the same sequence, the figures for `CCN(CC)C(=O)c1cn([C@@H]2c3cc4c(cc3[C@@H](c3cc(OC)c(OC)c(OC)c3)[C@H]3C(=O)OC[C@@H]32)OCO4)nn1` were above 10 µM, above 10 µM and above 10 µM.
On to `COc1cc([C@@H]2c3cc4c(cc3[C@@H](n3cc(C(=O)O)nn3)[C@H]3COC(=O)[C@H]23)OCO4)cc(OC)c1OC`, for which the IC50 in the assay on HeLa [1] was above 10 µM; in the assay with K562 [2], 5.4 µM; in assay [3], 8.87 µM.
On to `COc1cc([C@@H]2c3cc4c(cc3[C@@H](n3cc(CNc5ccc(C)cc5)nn3)[C@H]3COC(=O)[C@H]23)OCO4)cc(OC)c1OC`, for which the IC50 in the assay with HeLa [1] was found to be 0.845 µM; in the assay on K562 [2], 0.47 µM; in assay [3] it was 0.52 µM.
For the compound `COc1cc([C@@H]2c3cc4c(cc3[C@@H](n3cc(CNc5ccccc5)nn3)[C@H]3COC(=O)[C@H]23)OCO4)cc(OC)c1OC`, the IC50 worked out at 2.36 µM with HeLa [1], 5.73 µM with K562 [2] and 5.96 µM in assay [3].
Taken in the same sequence, the figures for `COc1cc([C@@H]2c3cc4c(cc3[C@@H](O[C@@H]3O[C@@H]5CO[C@@H](C)O[C@H]5[C@H](O)[C@H]3O)[C@H]3COC(=O)[C@H]23)OCO4)cc(OC)c1O` [ETOPOSIDE] were 6.27 µM, 2.11 µM and 152 µM.
Taken in the same sequence, the figures for `COc1cc([C@@H]2c3cc4c(cc3[C@@H](n3nncc3C(=O)Nc3ccc(C)cc3)[C@H]3COC(=O)[C@H]23)OCO4)cc(OC)c1OC` were above 10 µM, 5.1 µM and 19.8 µM.
The like results for `COc1cc([C@@H]2c3cc4c(cc3[C@H](O)[C@H]3COC(=O)[C@H]23)OCO4)cc(OC)c1OC` [PODOFILOX] were, in that order, 0.1 µM, 0.03 µM and 0.17 µM.
Regarding `COC(=O)c1cnnn1[C@@H]1c2cc3c(cc2[C@@H](c2cc(OC)c(OC)c(OC)c2)[C@H]2C(=O)OC[C@@H]21)OCO3`, the figures for the 50% inhibitory concentration (IC50) (in the assay on HeLa [1]; in the assay with K562 [2]; in assay [3]) were 0.42 µM, 0.4 µM and 0.6 µM, respectively.
The like results for `COc1cccc2c1C(=O)c1c(O)c3c(c(O)c1C2=O)C[C@@](O)(C(=O)CO)C[C@@H]3O[C@H]1C[C@H](N)[C@H](O)[C@H](C)O1` [DOXORUBICIN HYDROCHLORIDE] were, in that order, 0.43 µM, 0.36 µM and 19.2 µM.
